Source: PMC7004556 (Cancer Science, 2020)
“Also recorded” adds a separate entry of the source. Marks after values point to notes of the source that are not given here.

Experiments:
[1] = test system: patients with advanced solid tumors; assay: Phase I dose escalation: safety and tolerability; type: in vivo, human
In short: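 Patients received a single 1 mg oral dose on cycle 0 day 1, then a washout on days 2-7. Oral once-daily dosing followed in 28-day cycles from day 8-10. Doses were escalated by mTPI design (target DLT rate 25% ± 5%). DLTs were assessed over cycles 0-1 against predefined haematological, non-haematological, calcification and hyperphosphataemia criteria. AEs were coded by MedDRA v20.1 and graded by CTCAE v4.03.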

FGFR = conditions: SNU‐16 cells, dose‐dependent; cited from earlier work
FGFR pathway = assay: Pharmacodynamic markers of FGFR pathway inhibition; type: in vivo, human; conditions: QD
In short: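 Blood was drawn before dosing in cycles 0, 1 and later odd cycles, and after the cycle 0 dose on days 1-4. FGF23 was measured by solid-phase sandwich ELISA (mouse anti-human FGF23 capture, peroxidase-conjugated mouse anti-human FGF23 detection, colorimetric). 1,25-(OH)2-vitamin D was measured by double-antibody RIA (sheep antibody 16-18 h, 125I tracer, cellulose-conjugated donkey anti-sheep IgG, γ-counting). Serum phosphate was also tracked.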

advanced solid tumors = assay: Antitumor activity by RECIST v1.1 in phase I; type: in vivo, human
In short: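 Tumours assessed by CT and/or MRI per RECIST v1.1 at screening, every 8 weeks from cycle 1 day 1, and at discontinuation. Oral once-daily dosing ran in 28-day cycles. Best overall response was scored in patients with ≥1 RECIST target lesion. The efficacy set covered treated patients with a baseline and ≥1 post-baseline assessment.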

Phase I pharmacokinetics = type: in vivo, human; conditions: for AUC(0‐t) / C avg / C max / C min / T max / AUC(0‐inf) / CL/F / T 1/2 / Vz/F: oral; for T max: median (range)
In short: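 Plasma was sampled predose in all cycles and after dosing up to cycle 3. Plasma (100 µL) plus IS and 5 mmol/L ammonium hydrogen carbonate underwent solid-phase extraction, with methanol/formic acid elution. Drug in plasma and urine was quantified by LC-MS/MS: ODS column at 40°C, isocratic 40:60 water/acetonitrile-water with 15 mmol/L ammonium hydrogen carbonate, 0.25 mL/minute, positive-mode MRM. Parameters came from non-compartmental analysis.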

[2] = test system: tumors harboring FGFR abnormalities; conditions: mice with tumors metastasized to the lung; cited from earlier work
[3] = repeated dose QD, 30 mg (n = 2), mean
[4] = repeated dose QD, 60 mg (n = 2), mean
[5] = repeated dose QD, 100 mg (n = 3), mean ± SD
[6] = repeated dose QD, 140 mg (n = 3), mean ± SD
[7] = repeated dose QD, 180 mg (n = 3), mean ± SD
[8] = single dose, 30 mg (n = 2), mean
[9] = single dose, 60 mg (n = 3), mean ± SD
[10] = single dose, 100 mg (n = 3), mean ± SD
[11] = single dose, 140 mg (n = 3), mean ± SD
[12] = single dose, 180 mg (n = 3), mean ± SD

## CNC(=O)n1ccc2cc(Oc3ccnc(NC(=O)c4ccc(C5CCN(CCO)CC5)cc4)c3)c(OCCOC)cc21 [E7090]
[1]; 1 mg QD to 140 mg QD, cycle 0‐cycle 1
  Dose‐limiting toxicity (DLT): No DLT was observed; also recorded: no DLT were reported
[1]; 60 mg (n = 3), any grade
  ALT increased, treatment‐related TEAE: 1 (33.3) n (%)
  Anemia, treatment‐related TEAE: 1 (33.3) n (%)
  Blood creatinine increased, treatment‐related TEAE: 2 (66.7) n (%)
  Diarrhea, treatment‐related TEAE: 2 (66.7) n (%)
  Lipase increased, treatment‐related TEAE: 1 (33.3) n (%)
  Nausea, treatment‐related TEAE: 1 (33.3) n (%)
  PPE syndrome, treatment‐related TEAE: 1 (33.3) n (%)
  Vomiting, treatment‐related TEAE: 1 (33.3) n (%)
[1]; 100 mg (n = 3), any grade
  Anemia, treatment‐related TEAE: 1 (33.3) n (%)
  Blood ALP increased, treatment‐related TEAE: 1 (33.3) n (%)
  Blood creatinine increased, treatment‐related TEAE: 1 (33.3) n (%)
  Hyperphosphatemia, treatment‐related TEAE: 3 (100.0) n (%)
  Lipase increased, treatment‐related TEAE: 1 (33.3) n (%)
  Nausea, treatment‐related TEAE: 1 (33.3) n (%)
  Retinal detachment, treatment‐related TEAE: 2 (66.7) n (%)
[1]; 140 mg (n = 3), any grade
  ALT increased, treatment‐related TEAE: 3 (100.0) n (%)
  AST increased, treatment‐related TEAE: 2 (66.7) n (%)
  Anemia, treatment‐related TEAE: 1 (33.3) n (%)
  Blood ALP increased, treatment‐related TEAE: 2 (66.7) n (%)
  Blood creatinine increased, treatment‐related TEAE: 3 (100.0) n (%)
  Diarrhea, treatment‐related TEAE: 1 (33.3) n (%)
  Dysgeusia, treatment‐related TEAE: 2 (66.7) n (%)
  Hyperphosphatemia, treatment‐related TEAE: 3 (100.0) n (%)
  Lipase increased, treatment‐related TEAE: 1 (33.3) n (%)
  Nausea, treatment‐related TEAE: 1 (33.3) n (%)
  PPE syndrome, treatment‐related TEAE: 1 (33.3) n (%)
  Retinal detachment, treatment‐related TEAE: 1 (33.3) n (%)
  Vomiting, treatment‐related TEAE: 1 (33.3) n (%)
[1]; 180 mg (n = 3), any grade
  ALT increased, treatment‐related TEAE: 2 (66.7) n (%)
  AST increased, treatment‐related TEAE: 2 (66.7) n (%)
  Blood creatinine increased, treatment‐related TEAE: 1 (33.3) n (%)
  Diarrhea, treatment‐related TEAE: 3 (100.0) n (%)
  Dysgeusia, treatment‐related TEAE: 1 (33.3) n (%)
  Hyperphosphatemia, treatment‐related TEAE: 3 (100.0) n (%)
  Lipase increased, treatment‐related TEAE: 1 (33.3) n (%)
  Nausea, treatment‐related TEAE: 1 (33.3) n (%)
  PPE syndrome, treatment‐related TEAE: 2 (66.7) n (%)
  Vomiting, treatment‐related TEAE: 1 (33.3) n (%)
[1]; 180 mg (n = 3), ≥Grade 3
  ALT increased, treatment‐related TEAE: 2 (66.7) n (%)
  AST increased, treatment‐related TEAE: 1 (33.3) n (%)
  Vomiting, treatment‐related TEAE: 1 (33.3) n (%)
[1]; 1‐30 mg (n = 12), any grade
  Blood creatinine increased, treatment‐related TEAE: 2 (16.7) n (%)
  Lipase increased, treatment‐related TEAE: 1 (8.3) n (%)
  Nausea, treatment‐related TEAE: 1 (8.3) n (%)
[1]; QD
  Recommended dose for Part 2 (expansion part): 140 mg
[1]; Total (N = 24), any grade
  ALT increased, treatment‐related TEAE: 6 (25.0) n (%)
  AST increased, treatment‐related TEAE: 4 (16.7) n (%)
  Anemia, treatment‐related TEAE: 3 (12.5) n (%)
  Blood ALP increased, treatment‐related TEAE: 3 (12.5) n (%)
  Blood creatinine increased, treatment‐related TEAE: 9 (37.5) n (%)
  Diarrhea, treatment‐related TEAE: 6 (25.0) n (%)
  Dysgeusia, treatment‐related TEAE: 3 (12.5) n (%)
  Hyperphosphatemia, treatment‐related TEAE: 9 (37.5) n (%)
  Lipase increased, treatment‐related TEAE: 5 (20.8) n (%)
  Nausea, treatment‐related TEAE: 5 (20.8) n (%)
  PPE syndrome, treatment‐related TEAE: 4 (16.7) n (%)
  Retinal detachment, treatment‐related TEAE: 3 (12.5) n (%)
  Vomiting, treatment‐related TEAE: 3 (12.5) n (%)
[1]; Total (N = 24), ≥Grade 3
  ALT increased, treatment‐related TEAE: 2 (8.3) n (%)
  AST increased, treatment‐related TEAE: 1 (4.2) n (%)
  Vomiting, treatment‐related TEAE: 1 (4.2) n (%)
[1]; daily oral dose of 1‐180 mg
  Maximum tolerated dose (MTD): not reached
[1]; in vivo
  Drug‐related deaths: No drug‐related deaths were reported
  Number of AE of hyperphosphatemia: nine
  Number of AE of retinal detachment: three
  SAE considered related to the study drug: None
  TEAE leading to discontinuation of the study drug: no TEAE led to discontinuation
  TEAE leading to dose reduction: PPE syndrome: 2 n
  TEAE leading to dose reduction: increased ALT: 2 n
  TEAE leading to dose reduction: increased AST: 1 n
  TEAE‐related dose interruption: anorexia: 2 n
  TEAE‐related dose interruption: decreased neutrophil count: 1 n
  TEAE‐related dose interruption: nasopharyngitis: 1 n
  TEAE‐related dose interruption: nausea: 3 n
  TEAE‐related dose interruption: vomiting: 2 n
[1]; of 24 patients treated
  Number of patients with SAE: three
FGFR
  Phosphorylation of downstream molecules including FRS2α, ERK1/2, and AKT: inhibited phosphorylation
FGFR pathway
  Doses with sufficient FGFR pathway inhibition: ≥ 100 mg
Advanced solid tumors; 30‐mg cohort
  Antitumor activity in cholangiocarcinoma with FGFR2 fusion: did not show potent antitumor activity
Advanced solid tumors; 180‐mg cohort, gastric cancer with FGFR2 amplification, cycle 3 day 1, from 38 to 11 mm
  Reduction in diameter of the target lesion: 71%
Phase I pharmacokinetics; 1‐16‐mg cohorts
  Plasma concentrations at 72 hours after dosing: below the limit of quantification
Phase I pharmacokinetics; [3]
  AUC(0‐t): 162 ng·h/mL
  C avg: 7 ng/mL
  C max: 13 ng/mL
  C min: 5 ng/mL
Phase I pharmacokinetics; repeated dose QD, 30 mg (n = 2)
  T max: 4 (3‐5) h
Phase I pharmacokinetics; [4]
  AUC(0‐t): 507 ^a h × ng/mL
  C avg: 21 ^a ng/mL
  C max: 51 ^a ng/mL
  C min: 11 ^a ng/mL
Phase I pharmacokinetics; repeated dose QD, 60 mg (n = 2)
  T max: 3 (2‐3) ^a h
Phase I pharmacokinetics; [5]
  AUC(0‐t): 1340 ± 437 ng·h/mL
  C avg: 56 ± 18 ng/mL
  C max: 116 ± 4 ng/mL
  C min: 22 ± 9 ng/mL
Phase I pharmacokinetics; repeated dose QD, 100 mg (n = 3)
  T max: 3 (2‐5) h
Phase I pharmacokinetics; [6]
  AUC(0‐t): 4700 ± 3380 ng·h/mL
  C avg: 196 ± 141 ng/mL
  C max: 372 ± 173 ng/mL
  C min: 117 ± 116 ng/mL
Phase I pharmacokinetics; repeated dose QD, 140 mg (n = 3)
  T max: 5 (3‐5) h
Phase I pharmacokinetics; [7]
  AUC(0‐t): 3860 ± 764 ng·h/mL
  C avg: 161 ± 32 ng/mL
  C max: 337 ± 60 ng/mL
  C min: 65 ± 19 ng/mL
Phase I pharmacokinetics; repeated dose QD, 180 mg (n = 3)
  T max: 5 (3‐5) h
Phase I pharmacokinetics; [8]
  AUC(0‐inf): 239 ng·h/mL
  AUC(0‐t): 222 ng·h/mL
  C max: 28 ng/mL
  CL/F: 127 L/h
  T 1/2: 23 h
  Vz/F: 4180 L
Phase I pharmacokinetics; single dose, 30 mg (n = 2)
  T max: 3 (1‐5) h
Phase I pharmacokinetics; [9]
  AUC(0‐inf): 554 ± 247 ng·h/mL
  AUC(0‐t): 533 ± 257 ng·h/mL
  C max: 39 ± 5 ng/mL
  CL/F: 121 ± 43 L/h
  T 1/2: 23 ± 8 h
  Vz/F: 3790 ± 1240 L
Phase I pharmacokinetics; single dose, 60 mg (n = 3)
  T max: 3 (3‐5) h
Phase I pharmacokinetics; [10]
  AUC(0‐inf): 1120 ± 479 ng·h/mL
  AUC(0‐t): 1080 ± 474 ng·h/mL
  C max: 86 ± 31 ng/mL
  CL/F: 103 ± 48 L/h
  T 1/2: 15 ± 2 h
  Vz/F: 2310 ± 1360 L
Phase I pharmacokinetics; single dose, 100 mg (n = 3)
  T max: 5 (3‐5) h
Phase I pharmacokinetics; [11]
  AUC(0‐inf): 4050 ± 3340 ng·h/mL
  AUC(0‐t): 3960 ± 3230 ng·h/mL
  C max: 227 ± 118 ng/mL
  CL/F: 59 ± 50 L/h
  T 1/2: 27 ± 12 h
  Vz/F: 1670 ± 617 L
Phase I pharmacokinetics; single dose, 140 mg (n = 3)
  T max: 5 (3‐5) h
Phase I pharmacokinetics; [12]
  AUC(0‐inf): 2610 ± 921 ng·h/mL
  AUC(0‐t): 2570 ± 933 ng·h/mL
  C max: 154 ± 38 ng/mL
  CL/F: 74 ± 22 L/h
  T 1/2: 24 ± 10 h
  Vz/F: 2550 ± 1550 L
Phase I pharmacokinetics; single dose, 180 mg (n = 3)
  T max: 2 (2‐5) h
Phase I pharmacokinetics; up to 180 mg
  C max and AUC(0‐ t ) versus dose: Dose‐dependent increases
[2]
  Survival effect: significantly prolonged survival effect
